Results from ChEMBL document CHEMBL3286225, “Novel carboline derivatives as potent antifungal lead compounds: design, synthesis, and biological evaluation” (ACS Med Chem Lett, 2014).
≈ marks a conversion by molar mass, not a printed value. Calls of active or inactive are those of the source. No cut-off for these calls is given here.

Key:
Candida albicans [1] = experiment: Antifungal activity against fluconazole-resistant Candida albicans 100 after 24 hrs by serial dilution method in presence of fluconazole; format: functional
In short: (§1)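 Tested in combination with fluconazole against each fluconazole-resistant C. albicans strain. Interaction was scored by fractional inhibitory concentration index (FICI): synergy at FICI ≤ 0.5, indifference at 0.5 < FICI ≤ 4, antagonism at FICI > 4.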

Candida albicans [2] = experiment: Antifungal activity against fluconazole-resistant Candida albicans 805 after 24 hrs by serial dilution method in presence of fluconazole; format: functional; in short: as §1
Candida albicans [3] = experiment: Antifungal activity against fluconazole-sensitive Candida albicans SC5314 assessed as thinning of outer sphere of cell wall at 8 ug/ml after 8 hrs by TEM analysis; format: functional, organism-based
In short: (§2)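 Transmission electron microscopy of C. albicans SC5314 cells exposed to 8 μg/mL for 8 h. Untreated cells and cells given fluconazole 8 μg/mL for 8 h served as controls. Cell wall layers, cytoplasmic density and vacuole shape were compared by eye.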

Candida albicans [4] = experiment: Antifungal activity against fluconazole-sensitive Candida albicans SC5314 assessed as thickening of middle sphere of cell wall at 8 ug/ml after 8 hrs by TEM analysis; format: functional, organism-based; in short: as §2
Candida albicans [5] = experiment: Antifungal activity against fluconazole-sensitive Candida albicans SC5314 assessed as abnormal vacuole shape at 8 ug/ml after 8 hrs by TEM analysis; format: functional, organism-based; in short: as §2
Candida albicans [6] = experiment: Antifungal activity against fluconazole-sensitive Candida albicans SC5314 assessed as reduction in cytoplasmic density at 8 ug/ml after 8 hrs by TEM analysis; format: functional, organism-based; in short: as §2
Candida albicans [7] = experiment: Antifungal activity against fluconazole-sensitive Candida albicans SC5314 assessed as necrosis at 8 ug/ml after 8 hrs by TEM analysis; format: functional, organism-based; in short: as §2
Candida albicans [8] = experiment: Antifungal activity against fluconazole-sensitive Candida albicans SC5314 assessed as change in ergosterol composition at 8 ug/ml after 24 hrs by GC-MS analysis (reference value: 90%); format: functional
In short: (§3)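 C. albicans SC5314 exposed to 8 μg/mL for 24 h, sterols analysed by GC-MS with cholesterol internal standard; each sterol expressed as % of total sterol fraction versus no-drug control; average of three independent experiments.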

Candida albicans [9] = experiment: Antifungal activity against fluconazole-sensitive Candida albicans SC5314 assessed as change in eburicol composition at 8 ug/ml after 24 hrs by GC-MS analysis relative to control; format: functional; in short: as §3
CYP2C19 [10] = molecular target: T1, CYP2C19 (Homo sapiens, UniProt P33261); experiment: Inhibition of CYP2C19 in human liver microsomes assessed as S-mephenytoin conversion to 4'-hydroxy mephenytoin at 25 uM preincubated for 10 mins followed by NADPH addition measured after 15 mins by LC-MS/MS analysis relative to control; format: ADME; settings: probe S-mephenytoin
CYP2C9 = CYP2C9 (Homo sapiens, UniProt P11712); experiment: Inhibition of CYP2C9 in human liver microsomes assessed as tolbutamide conversion to 4-hydroxy tolbutamide at 25 uM preincubated for 10 mins followed by NADPH addition measured after 15 mins by LC-MS/MS analysis relative to control; format: ADME; settings: probe tolbutamide
CYP2C19 [11] = molecular target: T1, CYP2C19; experiment: Inhibition of CYP2C19 in human liver microsomes assessed as S-mephenytoin conversion to 4'-hydroxy mephenytoin at 2.5 uM preincubated for 10 mins followed by NADPH addition measured after 15 mins by LC-MS/MS analysis relative to control; format: ADME; settings: probe S-mephenytoin
CYP3A4 [12] = molecular target: T2, CYP3A4 (Homo sapiens, UniProt P08684); experiment: Inhibition of CYP3A4 in human liver microsomes assessed as testosterone conversion to 6-hydroxy testosterone at 2.5 uM preincubated for 10 mins followed by NADPH addition measured after 15 mins by LC-MS/MS analysis relative to control; format: ADME; settings: probe testosterone
CYP3A4 [13] = molecular target: T2, CYP3A4; experiment: Inhibition of CYP3A4 in human liver microsomes assessed as midazolam conversion to 1'-hydroxy midazolam at 2.5 uM preincubated for 10 mins followed by NADPH addition measured after 15 mins by LC-MS/MS analysis relative to control; format: ADME; settings: probe midazolam
Cytochrome P450 2C19 = Cytochrome P450 2C19 (Homo sapiens, UniProt P33261); experiment: Inhibition of CYP2C19 in human liver microsomes assessed as S-mephenytoin conversion to 4'-hydroxy mephenytoin preincubated for 10 mins followed by NADPH addition measured after 15 mins by LC-MS/MS analysis; format: ADME
Cytochrome P450 2C9 = Cytochrome P450 2C9 (Homo sapiens, UniProt P11712); experiment: Inhibition of CYP2C9 in human liver microsomes assessed as tolbutamide conversion to 4-hydroxy tolbutamide preincubated for 10 mins followed by NADPH addition measured after 15 mins by LC-MS/MS analysis; format: ADME
Cytochrome P450 3A4 = Cytochrome P450 3A4 (Homo sapiens, UniProt P08684); experiment: Inhibition of CYP3A4 in human liver microsomes assessed as midazolam conversion to 1'-hydroxy midazolam preincubated for 10 mins followed by NADPH addition measured after 15 mins by LC-MS/MS analysis; format: ADME
Candida albicans [14] = experiment: Antifungal activity against fluconazole-sensitive Candida albicans SC5314 after 24 hrs by serial dilution method; format: functional; settings: SC5314, 24 h
Candida parapsilosis = experiment: Antifungal activity against Candida parapsilosis ATCC 22019 after 24 hrs by serial dilution method; format: functional; settings: Lodderomyces parapsilosis, ATCC 22019, 24 h
Cryptococcus neoformans = experiment: Antifungal activity against Cryptococcus neoformans 32609 after 72 hrs by serial dilution method; format: functional; settings: Cryptococcus neoformans, 32609, 72 h
Trichophyton rubrum = experiment: Antifungal activity against Trichophyton rubrum Cmccftla after 7 days by serial dilution method; format: functional; settings: 168 h
Candida albicans [15] = experiment: Fungicidal activity against fluconazole-sensitive Candida albicans SC5314 after 12 to 48 hrs; format: functional, organism-based
In short: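 Time-kill assay starting from 10^5 CFU/mL C. albicans SC5314. Test concentrations ranged from 2–32 μg/mL. Untreated and fluconazole 32 μg/mL controls were included. Viable counts (CFU/mL) were taken at 0, 12, 24 and 48 h of incubation.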

Candida albicans [16] = experiment: Inhibition of biofilm formation of fluconazole-sensitive Candida albicans SC5314 at 64 ug/ml after 48 hrs by XTT assay relative to control; format: functional; settings: SC5314, 48 h
In short: (§4)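 Biofilm formation by C. albicans SC5314 or 103 in presence of 2–64 μg/mL drug (fluconazole 64 μg/mL reference); quantified by XTT reduction as % of blank control; mean ± standard deviation of three independent experiments, ANOVA and Student t test.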

Candida albicans [17] = experiment: Inhibition of biofilm formation of fluconazole-resistant Candida albicans 103 after 48 hrs by XTT assay; format: functional, organism-based; in short: as §4
Candida albicans [18] = experiment: Inhibition of biofilm formation of fluconazole-sensitive Candida albicans SC5314 at 4 ug/ml after 48 hrs by XTT assay relative to control; format: functional; settings: SC5314, 48 h
In short: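 Biofilm formation by C. albicans SC5314 was tested with compound at 2–64 μg/mL. Untreated and fluconazole 64 μg/mL controls were included. Biofilm was quantified by XTT reduction and expressed as % of untreated control. Mean ± SD of three independent experiments; ANOVA and Student t test, p<0.05.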

Candida albicans [19] = experiment: Inhibition of hyphal growth of fluconazole-sensitive Candida albicans SC5314 assessed as appearance of unicellular budding yeast form at 4 to 8 ug/ml after 16 hrs by light microscopic analysis; format: functional, organism-based
In short: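 C. albicans SC5314 was grown in RPMI 1640 at 37 °C for 16 h, without compound or with 2–8 μg/mL. A fluconazole 8 μg/mL control was included. Cell morphology (hyphae, pseudohyphae, budding yeast) was then scored by microscopy.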

Candida albicans [20] = experiment: Antifungal activity against fluconazole-resistant Candida albicans 103 after 24 hrs by serial dilution method in presence of fluconazole; format: functional; in short: as §1

T1 sequence (P33261 whole entry): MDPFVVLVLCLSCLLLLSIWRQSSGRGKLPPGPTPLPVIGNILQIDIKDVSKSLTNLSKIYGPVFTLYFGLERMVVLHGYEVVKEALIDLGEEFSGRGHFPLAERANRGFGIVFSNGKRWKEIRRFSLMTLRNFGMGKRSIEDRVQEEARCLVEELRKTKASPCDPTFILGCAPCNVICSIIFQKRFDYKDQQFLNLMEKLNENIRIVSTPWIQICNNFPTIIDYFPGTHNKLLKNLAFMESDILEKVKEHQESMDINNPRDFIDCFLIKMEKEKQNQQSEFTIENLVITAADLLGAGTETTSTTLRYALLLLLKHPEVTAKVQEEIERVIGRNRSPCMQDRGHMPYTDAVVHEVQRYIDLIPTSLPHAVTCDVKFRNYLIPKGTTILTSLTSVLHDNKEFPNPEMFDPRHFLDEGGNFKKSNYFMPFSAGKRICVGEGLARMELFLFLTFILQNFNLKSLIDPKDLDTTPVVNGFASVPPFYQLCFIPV
T2 sequence (P08684 whole entry): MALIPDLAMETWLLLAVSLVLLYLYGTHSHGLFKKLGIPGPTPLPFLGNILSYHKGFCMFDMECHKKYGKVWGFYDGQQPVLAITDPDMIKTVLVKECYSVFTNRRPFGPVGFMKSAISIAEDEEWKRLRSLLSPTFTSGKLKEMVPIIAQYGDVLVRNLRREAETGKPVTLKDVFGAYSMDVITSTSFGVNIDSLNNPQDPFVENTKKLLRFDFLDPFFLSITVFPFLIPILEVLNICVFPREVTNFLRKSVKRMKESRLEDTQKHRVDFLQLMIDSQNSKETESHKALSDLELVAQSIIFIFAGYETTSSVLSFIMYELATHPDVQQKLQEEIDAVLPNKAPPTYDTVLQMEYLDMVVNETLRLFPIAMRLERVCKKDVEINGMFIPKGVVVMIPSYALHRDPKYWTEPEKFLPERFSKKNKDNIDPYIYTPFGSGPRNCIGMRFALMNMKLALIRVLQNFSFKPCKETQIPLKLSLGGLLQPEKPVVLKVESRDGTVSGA
Cytochrome P450 2C9, sequence (P11712 whole entry): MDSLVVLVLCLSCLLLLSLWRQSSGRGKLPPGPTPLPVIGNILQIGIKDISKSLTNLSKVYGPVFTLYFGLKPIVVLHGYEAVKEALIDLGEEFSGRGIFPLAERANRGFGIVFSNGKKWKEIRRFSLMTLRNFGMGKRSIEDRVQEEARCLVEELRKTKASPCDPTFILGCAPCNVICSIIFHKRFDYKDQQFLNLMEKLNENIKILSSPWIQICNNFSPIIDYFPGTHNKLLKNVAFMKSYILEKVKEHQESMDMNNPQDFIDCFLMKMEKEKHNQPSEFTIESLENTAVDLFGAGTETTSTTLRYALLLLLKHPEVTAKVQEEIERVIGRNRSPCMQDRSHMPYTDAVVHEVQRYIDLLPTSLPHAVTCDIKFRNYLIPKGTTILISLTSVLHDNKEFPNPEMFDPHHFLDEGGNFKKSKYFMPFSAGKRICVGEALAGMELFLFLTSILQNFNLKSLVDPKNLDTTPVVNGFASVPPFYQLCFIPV
CYP2C9, sequence (P11712 whole entry): as above
Cytochrome P450 2C19, sequence (P33261 whole entry): as the sequence (P33261 whole entry) above
Cytochrome P450 3A4, sequence (P08684 whole entry): as the sequence (P08684 whole entry) above

Fc1ccc2c(c1)c1c(n2CCCOc2ccc(Cl)cc2)CCNC1
fractional inhibitory concentration index (FICI) (Candida albicans [1]): 0.252 | fractional inhibitory concentration index (FICI) (Candida albicans [2]): 0.252 | Activity (Candida albicans [3]): Active | Activity (Candida albicans [4]): Active | Activity (Candida albicans [5]): Active | Activity (Candida albicans [6]): Active | Activity (Candida albicans [7]): Active | Activity (Candida albicans [8]): 40.2% | Activity (Candida albicans [9]): 12.4% | inhibition at 0.25 h, 25 µM (CYP2C19 [10]): 33% | inhibition at 0.25 h, 25 µM (CYP2C9): 36% | inhibition at 0.25 h, 2.5 µM (CYP2C19 [11]): 5% | inhibition at 0.25 h, 2.5 µM (CYP3A4 [12]): -10% | inhibition at 0.25 h, 2.5 µM (CYP3A4 [13]): -10% | IC50 (Cytochrome P450 2C19): > 25 µM | IC50 (Cytochrome P450 2C9): > 25 µM | IC50 (Cytochrome P450 3A4): 50 µM | MIC80 (Candida albicans [14]): 2 µg/mL (≈ 5.57 µM) | MIC80 (Candida parapsilosis): 4 µg/mL (≈ 11.1 µM) | MIC80 (Cryptococcus neoformans): 1 µg/mL (≈ 2.79 µM) | MIC80 (Trichophyton rubrum): 2 µg/mL (≈ 5.57 µM) | Activity (Candida albicans [15]): Dose-dependent effect | inhibition at 64 µg/mL (Candida albicans [16]): > 80% | inhibition (Candida albicans [17]): Dose-dependent effect | inhibition at 4 µg/mL (Candida albicans [18]): > 50% | growth inhibition (GI) (Candida albicans [19]): Active | fractional inhibitory concentration index (FICI) (Candida albicans [20]): 0.252
